“Also recorded” adds a separate entry of the source.
B1: CarANt: the highly basic and autonomously folded N-terminal DNA-binding domain of CarA (protein)
chain: MTLRIRTIARMTGIREATLRAWERRYGFPRPLRSEGNNYRVYSREEVEAVRRVARLIQEEGLSVSEAIAQVKTEPPRE
modifications: left off: H6, end not stated, cleaved
B2: R27A variant of whole CarH (protein)
chain: MAERTYRINIAAELAGVRVELIRAWEARYGVLTPRRTPAGYRAYTDRDVAVLKQLKRLTDEGVAISEAAKLLPQLMEGLEAEVAGRGASQDARPHAETWRESMLAATQAYDQPRVSDVLDEVLAALPPLKAFDEVLAPLLCDVGERWESGTLTVAQEHLVSQMVRARLVSLLHAAPLGRHRHGVLACFPEEEHEMGLLGAALRLRHLGVRVTLLGQRVPAEDLGRAVLALRPDFVGLSTVASRSAEDFEDTLTRLRQALPRGLPVWVGGAAARSHQAVCERLAVHVFQGEEDWDRLAGT

Legend:
CarS(D52A/D53A) = assay: ITC titration with CarS; type: binding, Myxococcus xanthus; settings: pH 7.5
How it was run: (§1)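 ITC in 100 mM NaCl, 50 mM phosphate pH 7.5, 2 mM β-mercaptoethanol, 0.05% sodium azide; samples were dialysed or dissolved in this buffer and degassed. Cell held 20 µM CarANt or peptide, titrated with 30 injections of 0.22 mM CarS variant, stirring 300 rpm. Heat of dilution was subtracted using buffer controls. Data were fit to a single-site model; at least two independent titrations.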

[1] = Analytical gel filtration of pure proteins; type: physicochemical; settings: Superdex200, 50 mM phosphate pH 7.5, 2 mM β-mercaptoethanol
How it was run: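 Superdex200 analytical size-exclusion HPLC in 50 mM phosphate pH 7.5, 2 mM β-mercaptoethanol and the required NaCl. Samples were 10–50 µM pure protein, or CarNt or CarHNt mixed with CarS or variant at equivalent concentrations. Flow was 0.4 ml/min with detection at 280, 235 and 220 nm. Peak fractions were identified by SDS–PAGE. Mr was taken from elution volume via log Mr = 7.64 – 0.209 Ve.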

CarS [2] = target: T1, CarS (Myxococcus xanthus, UniProt Q06911); assay: ITC titration with CarS; type: binding; settings: ITC
T1 sequence (Q06911 1-111): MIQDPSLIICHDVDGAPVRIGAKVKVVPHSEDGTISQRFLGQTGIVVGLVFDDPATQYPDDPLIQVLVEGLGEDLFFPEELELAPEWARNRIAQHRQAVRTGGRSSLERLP

CarS [3] = target: T1, CarS; assay: Far-UV CD spectroscopy with CarS; settings: 25°C, 100 mM KF, 7.5 mM phosphate pH 7.5
How it was run: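 Far-UV CD was recorded at 25°C in 0.2-nm steps (adaptive sampling) with 2-nm slit width, averaging three scans. Samples were 10–20 µM protein, peptide or 1:1 mixture in 100 mM KF, 7.5 mM phosphate pH 7.5. The instrument was calibrated with (+)-10-camphorsulfonic acid.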

CarS(F77A) = assay: ITC titration with CarS; type: binding, Myxococcus xanthus; settings: pH 7.5
How it was run: as §1

CarS1 [4] = target: T2, CarS1 (Myxococcus xanthus, UniProt Q06911); assay: NMR chemical shift mapping on labeled H6CarS1; type: binding; settings: ^15N, ^13C-H6CarS1 0.10–0.25 mM titrated with unlabeled CarANt, P01 or P02, 25°C or 45°C
T2 sequence (Q06911 1-86): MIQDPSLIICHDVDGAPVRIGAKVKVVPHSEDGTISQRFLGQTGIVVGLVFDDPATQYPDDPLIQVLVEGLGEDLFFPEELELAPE

CarS1 [5] = target: T2, CarS1; assay: Far-UV CD spectroscopy with CarS1; settings: 1:1 molar ratio with CarS1, 25°C, 100 mM KF, 7.5 mM phosphate pH 7.5
How it was run: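 Far-UV CD at 25°C, 10–20 µM samples in 100 mM KF, 7.5 mM phosphate pH 7.5, three scans averaged, 0.2-nm steps. Peptide (18 µM) or CarANt (11 µM) was measured alone and mixed 1:1 with CarS1. The read-out was molar ellipticity difference between the mixture and CarS1 alone.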

CarS [6] = target: T1, CarS; assay: Yeast two-hybrid interaction with CarS; type: cell-based; settings: not shown
How it was run: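 Yeast EGY48 carrying lacZ reporter pSH18-34 was cotransformed (lithium acetate) with LexA–CarA and B42–CarS or variant fusions. Equal-density cultures were spotted on galactose or glucose (basal fusion expression) plates with leucine, grown 1 day at 30°C, then overlaid with X-Gal agarose for 2–3 h (Gal) or ≥7 h (Glu). Interaction was scored by blue colour; single-hybrid cells served as controls.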

| Molecule | ITC heat change / binding (CarS(D52A/D53A)) | Apparent Mr of pure protein [1] [kDa] | KD relative to P01 and P02 (CarS [2]) | N (binding stoichiometry) (CarS [2]; CarS, 25 °C, pH 7.5, 100 mM NaCl, 50 mM phosphate, 2 mM β-mercaptoethanol, 0.05% sodium azide, 20 µM CarANt or peptide titrated with 0.22 mM CarS, average of at least two independent titrations) | ΔH (CarS [2]; CarS, 25 °C, pH 7.5, 100 mM NaCl, 50 mM phosphate, average of at least two independent titrations) [kcalmol^−1] | Kd (CarS [2]; CarS, 25 °C, pH 7.5, 100 mM NaCl, 50 mM phosphate, single-site binding model, average of at least two independent titrations) [nM] | Far-UV CD change in presence of CarS (CarS [3]) | ITC heat change / binding (CarS(F77A)) | Chemical shift perturbations of labeled H6CarS1 (CarS1 [4]) | Far-UV CD change / helix content in presence of CarS1 (CarS1 [5]) | Two-hybrid interaction with CarS (CarS [6]) |
| --- | --- | --- | --- | --- | --- | --- | --- | --- | --- | --- | --- |
| B1 | could not be detected; also recorded: ^aHeat changes were negligible or undetected for the following titrations: (i) CarANt or P01 with CarS(F77A) or CarS(D52A/D53A); (ii) P03 with CarS or CarS1; (iii) TtP01 with CarS (for details on peptides P01, P02, P03, CHP01 and TtP01, see Figures 3A and 4A, and text) | 9.6 | over an order of magnitude lower | 0.94 ± 0.01 | −9.24 ± 0.02 | ~10 | in a manner similar to CarS1 | could not be detected; also recorded: ^aHeat changes were negligible or undetected for the following titrations: (i) CarANt or P01 with CarS(F77A) or CarS(D52A/D53A); (ii) P03 with CarS or CarS1; (iii) TtP01 with CarS (for details on peptides P01, P02, P03, CHP01 and TtP01, see Figures 3A and 4A, and text) | significant perturbations for the methyl cross-peaks of V26, L63, L75, L81 (Figure 1C) and I64 | no significant change | – |
| B2 | – | – | – | – | – | – | – | – | – | – | lack of interaction with CarS |
